# Legend:
# [1] = test system: patients with idiopathic pulmonary fibrosis; assay: Phase Ic study; assay type: in vivo, human
# In short: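 Randomised, double-blind, placebo-controlled within-dose-group study at 11 European sites. Patients with IPF, aged ≥40 years, had no nintedanib or pirfenidone within 30 days and none planned. Dosing was oral, 18 mg twice daily, for up to 12 weeks, reduced to 4 weeks by amendment. Drug-related AEs were graded mild, moderate or severe. ECG, laboratory tests and suicidality were also assessed. Descriptive statistics only.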
# [2] = test system: patients with idiopathic pulmonary fibrosis; assay: Phase Ic study: exploratory lung function efficacy endpoints; assay type: in vivo, human; conditions: IPF, 18 mg twice daily
# [3] = Phase I study: pharmacokinetics of BI 1015550 in plasma and urine; assay type: in vivo, human; conditions: for AUCτ,1 / Cmax / RA,AUC (accumulation ratio) / RA,Cmax (accumulation ratio) / AUCτ,ss / CLR,0–120 (renal clearance) / fe0–120 (fraction excreted unchanged in urine 0–120 h) / AUC0−∞: gMean; for AUCτ,ss: steady state
# In short: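 Oral test compound was given to healthy males as single doses (36 or 48 mg, fasted) or 6 or 12 mg twice daily (fed). Twice-daily dosing was a morning dose on day 1, none on day 2 (34-h sampling), days 3–13 twice daily, and a morning dose on day 14. Read-outs were plasma Cmax, AUC0–∞, first-dose and steady-state AUCτ, accumulation ratios and 0–120 h urinary excretion, reported as gMean with gCV.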
# [4] = Phase Ic study: pharmacokinetics of BI 1015550 in plasma; assay type: in vivo, human
# In short: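 IPF patients received oral 18 mg twice daily. Plasma Cmax and AUCτ,1 were taken after the first dose on day 1, and Cmax,ss and AUCτ,ss after the morning dose on day 14. Accumulation ratios were calculated as steady-state over single-dose values. Results are reported as geometric mean with gCV.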
# healthy male subjects = assay: Phase I study; assay type: in vivo, human; conditions: for Body weight, mean±SD change from baseline: placebo 0.21±1.06
# In short: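 Healthy males aged 18–45 years with BMI 18.5–29.9 kg·m−2, partially randomised to oral test compound or matching placebo. Single doses were 36 or 48 mg, fasted and patient-blinded. Twice-daily doses were 6 or 12 mg over 14 days, fed and double-blind. Drug-related AEs were graded mild, moderate or severe. ECG, laboratory tests and, for multiple dosing, suicidality were also assessed. Descriptive statistics only.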
# human lung fibroblast = conditions: in vitro; cited from earlier work
# [5] = IPF, 18 mg twice daily, placebo 40.0%
# [6] = after single and multiple oral administration
smiles,measurement,setting,value
[O-][S+]1CCc2nc(N3CCC(c4ncc(Cl)cn4)CC3)nc(NC3(CO)CCC3)c21 (centres unmarked) [BI 1015550],Mean observed weight loss,"[1]; IPF patients treated for up to 12 weeks, placebo –1.18",–1.74 kg
same,12-lead ECG or vital signs,"[1]; IPF, 18 mg twice daily",no clinically relevant findings
same,C-reactive protein (laboratory tests),"[1]; IPF, 18 mg twice daily",slight increase
same,Deaths,"[1]; IPF, 18 mg twice daily",no reported deaths
same,Diarrhoea,"[1]; IPF, 18 mg twice daily",40.0%
same,Nasopharyngitis,"[1]; IPF, 18 mg twice daily",40%
same,"Severe AE (considered drug related, led to discontinuation)","[1]; IPF, 18 mg twice daily",one severe AE of insomnia
same,Suicidal ideation or behaviour (C-SSRS),"[1]; IPF, 18 mg twice daily",no cases
same,"Body weight, difference between the two treatment groups","[1]; IPF, 18 mg twice daily vs placebo",no notable difference
same,AE leading to discontinuation of study drug,"[1]; IPF, 18 mg twice daily, n=10",1 (10.0) n (%)
same,Investigator-defined drug-related AE,"[1]; IPF, 18 mg twice daily, n=10",9 (90.0) n (%)
same,Patients requiring or prolonging hospitalisation,"[1]; IPF, 18 mg twice daily, n=10",1 (10.0) n (%)
same,Patients with AESI (hepatic injury),"[1]; IPF, 18 mg twice daily, n=10",0 (0.0) n (%)
same,Patients with SAEs,"[1]; IPF, 18 mg twice daily, n=10",1 (10.0) n (%)
same,Patients with other significant AEs according to ICH E3,"[1]; IPF, 18 mg twice daily, n=10",1 (10.0) n (%)
same,Severe AEs,"[1]; IPF, 18 mg twice daily, n=10",1 (10.0) n (%)
same,Gastrointestinal disorders,[1]; [5],80.0%
same,Infections and infestations,[1]; [5],50.0%
same,Patients with drug-related AEs,"[1]; IPF, 18 mg twice daily, placebo 60.0%",90.0%
same,Effect on lung function parameters,[2]; over the course of the trial,no clear effect
same,Trend towards a slight reduction in FVC over time (seen in placebo group),[2]; data not shown,not observed
same,Dose proportionality of AUC,[3]; 36 mg to 48 mg single dose and 6 mg to 12 mg twice daily,dose-proportional increase in AUC
same,Median time from last dosing to the maximum measured concentration,[3]; [6],1.25 to 1.52 h
same,Terminal half-lives,[3]; [6],16 to 27 h
same,"AUCτ,1","[3]; MRD 6 mg twice daily, after first dose, fed, n=8, gCV 24.8%",0.564 µM·h
same,Cmax,"[3]; MRD 6 mg twice daily, after first dose, fed, n=8, gCV 28.2%",103 nM
same,"RA,AUC (accumulation ratio)","[3]; MRD 6 mg twice daily, fed, n=8, gCV 9.91%",1.85
same,"RA,Cmax (accumulation ratio)","[3]; MRD 6 mg twice daily, fed, n=8, gCV 35.0%",1.60
same,"AUCτ,ss","[3]; MRD 6 mg twice daily, fed, n=8, gCV 25.7%",1.05 µM·h
same,"AUCτ,1","[3]; MRD 12 mg twice daily, after first dose, fed, n=8, gCV 15.9%",1.37 µM·h
same,Cmax,"[3]; MRD 12 mg twice daily, after first dose, fed, n=8, gCV 29.9%",229 nM
same,"RA,AUC (accumulation ratio)","[3]; MRD 12 mg twice daily, fed, n=8, gCV 14.8%",1.68
same,"RA,Cmax (accumulation ratio)","[3]; MRD 12 mg twice daily, fed, n=8, gCV 23.6%",1.52
same,"AUCτ,ss","[3]; MRD 12 mg twice daily, fed, n=8, gCV 15.8%",2.3 µM·h
same,"CLR,0–120 (renal clearance)","[3]; SRD 36 mg, fasted, n=4, gCV 21.5%",30.5^+ mL·min^−1
same,fe0–120 (fraction excreted unchanged in urine 0–120 h),"[3]; SRD 36 mg, fasted, n=5, gCV 45.2%",12.5^¶ %
same,Cmax,"[3]; SRD 36 mg, fasted, n=6, gCV 20.7%",710 nM
same,AUC0−∞,"[3]; SRD 36 mg, fasted, n=6, gCV 21.2%",5910 nmol·h/L
same,fe0–120 (fraction excreted unchanged in urine 0–120 h),"[3]; SRD 48 mg, fasted, n=4, gCV 13.4%",12.1^+ %
same,"CLR,0–120 (renal clearance)","[3]; SRD 48 mg, fasted, n=4, gCV 20.6%",25.2^+ mL·min^−1
same,AUC0−∞,"[3]; SRD 48 mg, fasted, n=5, gCV 17.2%",8700^¶ nmol·h·L^−1
same,Cmax,"[3]; SRD 48 mg, fasted, n=6, gCV 15.5%",955 nM
same,Steady state reached,[3]; multiple twice-daily administrations,≤ 6 days
same,"Exposure predictions (AUC0-24,ss) versus predefined exposure threshold",[4]; 24 mg twice-daily dose group (not dosed),exceeded the predefined exposure threshold
same,Administrations until 95% of the steady-state concentration was reached,"[4]; IPF, 18 mg twice daily",approximately five
same,Accumulation ratio based on AUCτ,"[4]; gMean, IPF, 18 mg twice daily",1.87
same,Accumulation ratio based on Cmax,"[4]; gMean, IPF, 18 mg twice daily",1.66
same,"AUCτ,1","[4]; gMean, IPF, 18 mg twice daily, day 1 after first dose, n=10, gCV 18.2%",1.99 µM·h
same,Cmax,"[4]; gMean, IPF, 18 mg twice daily, day 1 after first dose, n=10, gCV 23.1%",277 nM
same,"AUCτ,ss","[4]; gMean, IPF, 18 mg twice daily, day 14 steady state, n=10, gCV 49.5%",3.72 µM·h
same,Difference in pharmacokinetic parameters between healthy volunteers and patients with IPF,[4]; in vivo,no difference
same,Subjects with any AE,"healthy male subjects; MRD 6 mg twice daily, n=8",2 (25.0) n (%)
same,Subjects with investigator-defined drug-related AEs,"healthy male subjects; MRD 6 mg twice daily, n=8",2 (25.0) n (%)
same,"Body weight, mean±SD change from baseline",healthy male subjects; MRD 6 mg twice daily,–1.21±0.43 kg
same,"Clinically relevant laboratory finding: increase in blood triglycerides, considered drug-related",healthy male subjects; MRD 12 mg twice daily,one subject
same,Subjects with any AE,"healthy male subjects; MRD 12 mg twice daily, n=8",5 (62.5) n (%)
same,Subjects with investigator-defined drug-related AEs,"healthy male subjects; MRD 12 mg twice daily, n=8",4 (50.0) n (%)
same,"Body weight, mean±SD change from baseline",healthy male subjects; MRD 12 mg twice daily,–1.34±1.61 kg
same,Suicidal ideation or behaviour (C-SSRS),healthy male subjects; MRD part,No incidence
same,Gastrointestinal disorders,"healthy male subjects; MRD part, placebo 12.5%",18.8%
same,Nervous system disorders (headache),"healthy male subjects; MRD part, placebo 12.5%",31.3%
same,Subjects with AEs,"healthy male subjects; MRD part, placebo 37.5%",43.8%
same,Subjects with any AE,"healthy male subjects; MRD total, n=16",7 (43.8) n (%)
same,Subjects with investigator-defined drug-related AEs,"healthy male subjects; MRD total, n=16",6 (37.5) n (%)
same,Subjects with any AE,"healthy male subjects; SRD 36 mg single dose, n=6",4 (66.7) n (%)
same,Subjects with investigator-defined drug-related AEs,"healthy male subjects; SRD 36 mg single dose, n=6",2 (33.3) n (%)
same,Subjects with any AE,"healthy male subjects; SRD 48 mg single dose, n=6",4 (66.7) n (%)
same,Subjects with investigator-defined drug-related AEs,"healthy male subjects; SRD 48 mg single dose, n=6",4 (66.7) n (%)
same,"Deaths, severe AEs, serious AEs, AEs of special interest or other significant AEs",healthy male subjects; SRD and MRD parts,no reported
same,ECG recordings or vital signs,healthy male subjects; SRD and MRD parts,no clinically relevant findings
same,Intensity of all AEs,healthy male subjects; SRD and MRD parts,mild or moderate
same,Gastrointestinal disorders,"healthy male subjects; SRD part, placebo 16.7%",25.0%
same,Nervous system disorders (headache and dizziness),"healthy male subjects; SRD part, placebo 16.7%",41.7%
same,Subjects with AEs,"healthy male subjects; SRD part, placebo 16.7%",66.7%
same,Subjects with any AE,"healthy male subjects; SRD total, n=12",8 (66.7) n (%)
same,Subjects with investigator-defined drug-related AEs,"healthy male subjects; SRD total, n=12",6 (50.0) n (%)
same,Subjects with drug-related AEs,"healthy male subjects; multiple doses (MRD total), placebo 12.5%",37.5%
same,Subjects with drug-related AEs,"healthy male subjects; single dose (SRD total), placebo 16.7%",50.0%
same,Human lung fibroblast proliferation,human lung fibroblast,inhibition
same,Myofibroblast transformation,human lung fibroblast,inhibition
